The values that follow come from ChEMBL document CHEMBL1151266, “Cytotoxic principles from the formosan milkweed, Asclepias curassavica” (J Nat Prod, 2005).

The IC50 is the concentration needed to halve the response being measured. The low end stands for greater potency in that assay, the high end for weaker potency in that assay.

≈ marks a conversion by molar mass, not a printed value.

Common to all, as to format: functional, cell-based
One assay relates to MCF7. As to the kind of experiment: Cytotoxicity against human MCF7 cells after 3 days by MTT assay. As to conditions: MCF7, 72 h. The method, boiled down: (§1)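 Freshly trypsinized cells seeded at 5000-10 000 per well; test agents added from DMSO stock. After 3 days in culture, attached cells incubated with MTT (0.5 mg/mL, 1 h), then solubilized in DMSO; absorbance read at 550 nm. IC50 taken as concentration reducing cell growth by 50%.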

The next assay has as its system HepG2. As to the kind of experiment: Cytotoxicity against human HepG2 cells after 3 days by MTT assay. The conditions noted are these: HepG2, 72 h. The essentials: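 Freshly trypsinized cells seeded at 5000-10 000 per well; test agents added from DMSO stock. After 3 days in culture, attached cells incubated with MTT (0.5 mg/mL, 1 h), then solubilized in DMSO; absorbance read at 550 nm.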
On the technique in general: Tetrazolium assays rely on reduction of a dye to a coloured formazan, in cell work by metabolically active cells.

For another assay, the system named is MDA-MB-231. As to the kind of experiment: Cytotoxicity against human MDA-MB-231 cells after 3 days by MTT assay. As to conditions: MDA-MB-231, 72 h. The essentials: as §1
For a further assay, the system named is A549. In words: Cytotoxicity against human A549 cells after 3 days by MTT assay. The conditions noted are these: A549, 72 h. The essentials: as §1
Another assay has as its system KB. In words: Cytotoxicity against human KB cells.

Turning to `C[C@@H]1C[C@H](O)[C@]2(O)O[C@@H]3C[C@@]4(C=O)[C@@H](CC[C@@H]5[C@@H]4CC[C@]4(C)[C@@H](C6=CC(=O)OC6)C[C@@H](O)[C@]54O)C[C@H]3O[C@@H]2O1`, the IC50 in the assay on MCF7 amounted to 0.48 µg/mL (≈ 0.875 µM); with HepG2, 0.15 µg/mL (≈ 0.273 µM); in the assay with MDA-MB-231, 0.98 µg/mL (≈ 1.79 µM); in the assay on A549 it was 0.1 µg/mL (≈ 0.182 µM).
For the compound `CC(=O)O[C@@H]1C[C@]2(O)[C@@H]3CC[C@H]4C[C@H]5O[C@@H]6O[C@H](C)C[C@H](O)[C@]6(O)O[C@@H]5C[C@]4(C=O)[C@H]3CC[C@]2(C)[C@H]1C1=CC(=O)OC1`, the IC50 with MCF7 was 0.28 µg/mL (≈ 0.474 µM); with HepG2 it was 0.39 µg/mL (≈ 0.66 µM); with MDA-MB-231 it was 0.49 µg/mL (≈ 0.83 µM); with A549 it was 0.11 µg/mL (≈ 0.186 µM).
Consider `CC(=O)O[C@H]1C[C@@H](C)O[C@H]2O[C@@H]3C[C@@H]4CC[C@@H]5[C@H](CC[C@]6(C)[C@@H](C7=CC(=O)OC7)[C@H](OC(C)=O)C[C@]56O)[C@@]4(C=O)C[C@H]3O[C@]21O`, for which the IC50 in the assay on MCF7 was 0.17 µg/mL (≈ 0.269 µM); with HepG2 it was 0.13 µg/mL (≈ 0.205 µM); in the assay with MDA-MB-231 it was 0.39 µg/mL (≈ 0.616 µM); with A549, 0.02 µg/mL (≈ 0.0316 µM).
As for `CC(=O)O[C@H]1C[C@@H](C)O[C@H]2O[C@@H]3C[C@@H]4CC[C@@H]5[C@H](CC[C@]6(C)[C@@H](C7=CC(=O)OC7)[C@H](O)C[C@]56O)[C@@]4(C=O)C[C@H]3O[C@]21O`, the IC50 in the assay on MCF7 amounted to 1 µg/mL (≈ 1.69 µM); in the assay on HepG2, 0.51 µg/mL (≈ 0.863 µM); in the assay with MDA-MB-231, 1.52 µg/mL (≈ 2.57 µM); with A549, 0.14 µg/mL (≈ 0.237 µM).
As for `C[C@@H]1C[C@@H](O)[C@]2(O)O[C@@H]3C[C@@]4(C=O)[C@@H](CC[C@@H]5[C@@H]4CC[C@]4(C)[C@@H](C6=CC(=O)OC6)C[C@@H](O)[C@]54O)C[C@H]3O[C@@H]2O1`, the IC50 was found to be 0.38 µg/mL (≈ 0.693 µM) in the assay with MCF7, 0.16 µg/mL (≈ 0.292 µM) in the assay on HepG2, 0.45 µg/mL (≈ 0.82 µM) with MDA-MB-231 and 0.07 µg/mL (≈ 0.128 µM) with A549.
The matching figures for `CC(=O)O[C@H]1C[C@@H](C)O[C@H]2O[C@@H]3C[C@@H]4CC[C@@H]5[C@H](CC[C@]6(C)[C@@H](C7=CC(=O)OC7)CC[C@]56O)[C@@]4(C=O)C[C@H]3O[C@]21O` [ASCLEPIN]: 0.02 µg/mL (≈ 0.0348 µM), 0.05 µg/mL (≈ 0.087 µM), 0.06 µg/mL (≈ 0.104 µM) and 0.01 µg/mL (≈ 0.0174 µM).
Regarding `C[C@@H]1C[C@@H](O)[C@]2(O)O[C@@H]3C[C@@]4(C=O)[C@@H](CC[C@@H]5[C@@H]4CC[C@]4(C)[C@@H](C6=CC(=O)OC6)CC[C@]54O)C[C@H]3O[C@@H]2O1` [CALACTIN], the IC50 came out at 0.01 µg/mL (≈ 0.0188 µM) in the assay on MCF7, 0.02 µg/mL (≈ 0.0375 µM) in the assay with HepG2, 0.03 µg/mL (≈ 0.0563 µM) in the assay on MDA-MB-231 and 0.0029 µg/mL (≈ 0.00544 µM) in the assay with A549.
`C[C@@H]1C[C@H](O)[C@]2(O)O[C@@H]3C[C@@]4(C=O)[C@@H](CC[C@@H]5[C@@H]4CC[C@]4(C)[C@@H](C6=CC(=O)OC6)CC[C@]54O)C[C@H]3O[C@@H]2O1` [CALOTROPIN]: the IC50 was found to be 0.08 µg/mL (≈ 0.15 µM) with MCF7; 0.11 µg/mL (≈ 0.207 µM) in the assay on HepG2; 0.16 µg/mL (≈ 0.3 µM) in the assay with MDA-MB-231; 0.015 µg/mL (≈ 0.0282 µM) with KB; 0.02 µg/mL (≈ 0.0375 µM) in the assay on A549.
`C[C@]12CC[C@H](O)C[C@H]1CC[C@@H]1[C@@H]2CC[C@]2(C)[C@@H](C3=CC(=O)OC3)CC[C@]12O` [DIGITOXIGENIN]: the IC50 in the assay on MCF7 worked out at 1.69 µg/mL (≈ 4.51 µM); in the assay on HepG2, 0.12 µg/mL (≈ 0.32 µM); in the assay with MDA-MB-231, 1.9 µg/mL (≈ 5.07 µM); in the assay with A549 it was 0.24 µg/mL (≈ 0.641 µM).
As for `COc1cccc2c1C(=O)c1c(O)c3c(c(O)c1C2=O)C[C@@](O)(C(=O)CO)C[C@@H]3O[C@H]1C[C@H](N)[C@H](O)[C@H](C)O1` [DOXORUBICIN], the IC50 in the assay on MCF7 is 0.56 µg/mL (≈ 1.03 µM); in the assay on A549, 0.79 µg/mL (≈ 1.45 µM).
As to `C[C@@H]1CC(=O)[C@]2(O)O[C@@H]3C[C@@]4(C=O)[C@@H](CC[C@@H]5[C@@H]4CC[C@]4(C)[C@@H](C6=CC(=O)OC6)CC[C@]54O)C[C@H]3O[C@@H]2O1` [USCHARIDIN], the IC50 in the assay with MCF7 was 0.04 µg/mL (≈ 0.0754 µM); with HepG2, 0.04 µg/mL (≈ 0.0754 µM); in the assay on MDA-MB-231 it was 0.09 µg/mL (≈ 0.17 µM); in the assay with A549 it was 0.01 µg/mL (≈ 0.0188 µM).
Turning to `C[C@@H]1C[C@@]2(N=CCS2)[C@]2(O)O[C@@H]3C[C@@]4(C=O)[C@@H](CC[C@@H]5[C@@H]4CC[C@]4(C)[C@@H](C6=CC(=O)OC6)CC[C@]54O)C[C@H]3O[C@@H]2O1` [USCHARIN], the IC50 in the assay with MCF7 was determined as 0.04 µg/mL (≈ 0.0681 µM); with HepG2, 1.1 µg/mL (≈ 1.87 µM); in the assay on MDA-MB-231, 0.1 µg/mL (≈ 0.17 µM); with A549, 0.01 µg/mL (≈ 0.017 µM).
